This note sets out measurements from ChEMBL document CHEMBL1649166, “Relative contributions of the Candida albicans ABC transporters Cdr1p and Cdr2p to clinical azole resistance” (2009).

Converted amounts (≈) assume the structure as drawn.

Common to all, as to type: functional
For experiment [1], the system named is Candida albicans. The experiment is described as follows: Antifungal activity against cdr1/cdr1/cdr2/cdr2 deficient Candida albicans STY31 after 48 hrs. The conditions noted are these: STY31, 48 h. The method in brief: (§1)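 Liquid microtiter broth assay in YPD, cells incubated 48 h at 30°C with drug (e.g. FLC 0.2–200 µg/ml; KTC 0.001–1.2 µg/ml). Growth read as OD620 and expressed relative to drug-free growth of the same strain. MIC50 taken as the first concentration reducing growth by 50%. Mean of three independent experiments, each in duplicate.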

Experiment [2] relates to Candida albicans. The experiment is described as follows: Antifungal activity against azole-susceptible Candida albicans 5457 after 48 hrs. Conditions: Candida albicans, 5457, 48 h. The gist of the method: as §1
Experiment [3] has as its system Candida albicans. The experiment in a line: Antifungal activity against cdr1/cdr1 deficient Candida albicans STY19 after 48 hrs. The conditions noted are these: STY19, 48 h. The gist of the method:
as §1

Experiment [4] deals with Candida albicans. The experiment in a line: Antifungal activity against cdr2/cdr2 deficient Candida albicans STY7 after 48 hrs. The conditions noted are these: STY7, 48 h. The gist of the method:
as §1

Experiment [5] has as its system Candida albicans. The experiment is described as follows: Antifungal activity against azole-resistant Candida albicans 5674 after 48 hrs. Conditions: Candida albicans, 5674, 48 h. The gist of the method:
as §1

Experiment [6] has as its system Candida albicans. The experiment in a line: Ratio of MIC50 for Candida albicans 5674 to MIC50 for cdr1/cdr1 deficient Candida albicans STY19. The method in brief: (§2)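 Ratios use MIC50s from the YPD liquid microtiter assay (48 h, 30°C, OD620 growth relative to drug-free control). MIC50 is the first concentration giving a 50% growth reduction, as the mean of three independent experiments in duplicate. The MIC50 of one strain is divided by that of the other.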

Experiment [7] deals with Candida albicans. The experiment is described as follows: Antifungal activity against tac1/tac1 deficient Candida albicans SZY31 after 48 hrs. The conditions noted are these: SZY31, 48 h. The gist of the method: as §1
Experiment [8] has as its system Candida albicans. The experiment in a line: Ratio of MIC50 for Candida albicans 5674 to MIC50 for cdr1/cdr1/cdr2/cdr2 deficient Candida albicans STY31. The gist of the method:
as §2

The test system of experiment [9] is Candida albicans. The experiment in a line: Ratio of MIC50 for Candida albicans 5674 to MIC50 for cdr2/cdr2 deficient Candida albicans STY7. The gist of the method:
as §2

In experiment [10] the test system is Candida albicans. The experiment in a line: Antifungal activity against Candida albicans STY47 expressing cdr2 gene after 48 hrs. Conditions: STY47, 48 h. The method in brief:
as §1

Experiment [11] relates to Candida albicans. The experiment in a line: Ratio of MIC50 for Candida albicans 5674 to MIC50 for Candida albicans STY47 expressing cdr2 gene. The gist of the method:
as §2

Experiment [12] concerns Candida albicans. The experiment is described as follows: Ratio of MIC50 for Candida albicans 5674 to MIC50 for tac1/tac1 deficient Candida albicans SZY31. The method in brief:
as §2

The test system of experiment [13] is Candida albicans. The experiment is described as follows: Ratio of MIC50 for cdr1/cdr1 deficient Candida albicans STY19 to MIC50 for cdr1/cdr1/cdr2/cdr2 deficient Candida albicans STY31. The gist of the method:
as §2

Take `CC(=O)N1CCN(c2ccc(OCC3COC(Cn4ccnc4)(c4ccc(Cl)cc4Cl)O3)cc2)CC1` (stereo unspecified) [KETOCONAZOLE]: the MIC50 is 0.002 µg/mL (≈ 0.00376 µM) with Candida albicans [1]; 0.018 µg/mL (≈ 0.0339 µM) with Candida albicans [2]; 0.15 µg/mL (≈ 0.282 µM) with Candida albicans [3]; 0.4 µg/mL (≈ 0.753 µM) against Candida albicans [4]; 0.6 µg/mL (≈ 1.13 µM) in the experiment on Candida albicans [5]; 0.009 µg/mL (≈ 0.0169 µM) with Candida albicans [7]. In addition, the Ratio in the experiment on Candida albicans [6] was 4; with Candida albicans [8], 300; in the experiment with Candida albicans [9], 1.5.

As to `C[C@@H]1[C@H](O)[C@@H](C)/C=C/C=C/C=C/C=C/C=C/C=C/C=C/[C@H](O[C@@H]2O[C@H](C)[C@@H](O)[C@H](N)[C@@H]2O)C[C@@H]2O[C@](O)(C[C@@H](O)C[C@@H](O)[C@H](O)CC[C@@H](O)C[C@@H](O)CC(=O)O[C@H]1C)C[C@H](O)[C@H]2C(=O)O` [AMPHOTERICIN B], the MIC50 worked out at 2 µg/mL (≈ 2.16 µM) with Candida albicans [1]; 1 µg/mL (≈ 1.08 µM) with Candida albicans [2]; 2 µg/mL (≈ 2.16 µM) with Candida albicans [3]; 2 µg/mL (≈ 2.16 µM) with Candida albicans [4]; 2 µg/mL (≈ 2.16 µM) in the experiment on Candida albicans [5]; 1 µg/mL (≈ 1.08 µM) with Candida albicans [7].

As to `OC(Cn1cncn1)(Cn1cncn1)c1ccc(F)cc1F` [FLUCONAZOLE], the MIC50 in the experiment with Candida albicans [1] was 0.4 µg/mL (≈ 1.31 µM); against Candida albicans [2] it was 3.1 µg/mL (≈ 10.1 µM); with Candida albicans [3] it was 25 µg/mL (≈ 81.6 µM); in the experiment with Candida albicans [4], 100 µg/mL (≈ 327 µM); in the experiment with Candida albicans [5] it was 150 µg/mL (≈ 490 µM); with Candida albicans [7], 6.2 µg/mL (≈ 20.2 µM). The molecule further showed an MIC50 in the experiment on Candida albicans [10] of 6.3 µg/mL (≈ 20.6 µM). For the same molecule, the Ratio in the experiment with Candida albicans [6] came to 6; in the experiment on Candida albicans [8], 375; in the experiment with Candida albicans [9], 1.5; in the experiment on Candida albicans [11], 16.

Regarding `CCC(C)n1ncn(-c2ccc(N3CCN(c4ccc(OCC5COC(Cn6cncn6)(c6ccc(Cl)cc6Cl)O5)cc4)CC3)cc2)c1=O` (stereo unspecified) [ITRACONAZOLE], the MIC50 in the experiment with Candida albicans [1] came out at 0.0004 µg/mL (≈ 0.000567 µM); against Candida albicans [2] it was 0.0125 µg/mL (≈ 0.0177 µM); against Candida albicans [3] it was 0.025 µg/mL (≈ 0.0354 µM); against Candida albicans [4] it was 0.2 µg/mL (≈ 0.283 µM); in the experiment on Candida albicans [5] it was 0.2 µg/mL (≈ 0.283 µM); in the experiment with Candida albicans [7], 0.0063 µg/mL (≈ 0.00893 µM). Further, the Ratio in the experiment on Candida albicans [6] came to 8; in the experiment with Candida albicans [8], 500; in the experiment on Candida albicans [9], 1.

As for `OCCN1CCN(CCCN2c3ccccc3Sc3ccc(C(F)(F)F)cc32)CC1` [FLUPHENAZINE], the MIC50 against Candida albicans [1] is 25 µg/mL (≈ 57.1 µM); against Candida albicans [2] it was 75 µg/mL (≈ 171 µM); against Candida albicans [3], 50 µg/mL (≈ 114 µM); against Candida albicans [4], 75 µg/mL (≈ 171 µM); in the experiment on Candida albicans [5], 75 µg/mL (≈ 171 µM); in the experiment on Candida albicans [7], 38 µg/mL (≈ 86.9 µM). Further, the Ratio is reported as 1.5 in the experiment on Candida albicans [6], 2 in the experiment on Candida albicans [12], 1 with Candida albicans [9] and 2 in the experiment with Candida albicans [13].

With `CC/N=c1\cc2oc3cc(NCC)c(C)cc3c(-c3ccccc3C(=O)OCC)c-2cc1C.Cl` [RHODAMINE 6G HYDROCHLORIDE], the MIC50 with Candida albicans [1] came to 8 µg/mL; against Candida albicans [2], 8 µg/mL; with Candida albicans [3], 8 µg/mL; in the experiment on Candida albicans [4] it was 16 µg/mL; in the experiment with Candida albicans [5], 16 µg/mL; against Candida albicans [7], 2 µg/mL.

What is called MIC50 is the lowest concentration that inhibits either 50% of growth or 50% of the strains tested, depending on the study. Low readings indicate higher susceptibility, high ones lower susceptibility.
